Molecules are shown by their SMILES. Activity calls are given as the source filed them. The rule behind the calls is not given here.

Assay [1] has as its system Canis familiaris. Briefly: Mean arterial blood pressure in dog after administering ca. 1.875 mg/Kg drug intravenously. The assay is classed as functional, Canis lupus familiaris. The arrangement: unit not given beside the values. The method, boiled down: (§1)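 Adult mongrel dogs anesthetized with sodium pentobarbital (45 mg/kg ip) and artificially respired. MAP measured via cannulated femoral artery; HR from cardiotachometer; LV +dP/dtmax via Millar catheter; CF by Walton Brodie strain gauge on right ventricle (baseline tension 100 g). Compound in 10% DMF/saline or HCl salt, infused iv into femoral vein over 5 min per step. Each step given at peak of the prior one; three to four increasing doses. Response expressed as % change from predrug control; n = 1–5 dogs.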

Assay [2] deals with Canis familiaris. In words: Cardiac force in dog after administering ca. 1.875 mg/Kg drug intravenously. Format: functional, Canis lupus familiaris. Details: unit not given beside the values. The method, boiled down:
as §1

For assay [3], the system named is Canis familiaris. In words: Heart rate in dog after administering ca. 1.875 mg/Kg drug intravenously. The assay is classed as functional, Canis lupus familiaris. A digest of the protocol: as §1
For assay [4], the species on record is Canis familiaris. In words: dP/dt max was determined in dog. Format: functional, Canis lupus familiaris. The arrangement: unit not given beside the values. The method, boiled down:
as §1

Assay [5] can be described thus: Relative change in CF was determined by calculating the effective concentration that produced a 50% of maximum increase in tension. Format: functional, Mustela putorius furo. The method, boiled down:
(§2)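 Ferret papillary muscle in Tyrode's solution with timolol (1×10^-7 M); compound given at cumulative serially increasing concentrations, each read at 15 min. EC50 is the concentration giving 50% of that compound's own maximal tension increase. Estimated graphically from mean data, n ≥ 3.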

The subject of assay [6] is Canis familiaris. Briefly: Effective dose required to produce 50% increase of cardiac force in dog after administering ca. 1.875 mg/Kg drug intravenously. Format: functional. The conditions noted are these: Canis lupus familiaris, iv. A digest of the protocol:
as §1

The species named for another assay is Mustela putorius furo. Briefly: In vitro changes in contractile force (CF) quantitated by determining the maximal increase in isometric tension by using ferret papillary muscle. The conditions noted are these: Muscle tissue. The assay is classed as functional, tissue-based. A digest of the protocol:
(§3)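 Isolated ferret papillary muscle in Tyrode's solution with timolol (1×10^-7 M), equilibrated 2 h. Compound diluted from 1×10^-2 M DMSO stock and added at serially increasing concentrations, up to 10 μM. Isometric tension read 15 min after each addition. Result is maximal increase as % of control tension, from mean of n ≥ 3.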

A short description of assay [7]: Relative changes in CF was determined by calculating the effective concentration that produced a 50% of maximum increase in tension. The assay is classed as functional, Mustela putorius furo. The method, boiled down:
as §2

Assay [8] concerns Canis familiaris. In words: Heart rate determined in dog after administering ca. 1.875 mg/kg drug intra venously. Format: functional, Canis lupus familiaris. A digest of the protocol: as §1
For assay [9], the system named is Canis familiaris. Briefly: Cardiac force was determined in dog after administering ca. 1.875 mg/kg drug intra venously. Format: functional, Canis lupus familiaris. The method, boiled down: as §1
Assay [10] concerns Canis familiaris. Briefly: Dose to produce a 50% increase of CF n dog after administering ca. 1.875 mg/kg drug intra venously. The conditions noted are these: Canis lupus familiaris. Format: functional. A digest of the protocol:
as §1

A short description of assay [11]: In vitro changes in contractile force (CF) quantitated by determining the maximal increase in isometric tension by using ferret papillary muscle. Format: functional, Mustela putorius furo, Muscle tissue. The method, boiled down: as §3
The test system of assay [12] is Canis familiaris. Briefly: Mean arterial blood pressure determined in dog after administering ca. 1.875 mg/kg drug intra venously. The assay is classed as functional, Canis lupus familiaris. A digest of the protocol: as §1

On to `OC(COc1[nH]cnc2ncnc1-2)CN1CCN(C(c2ccc(F)cc2)c2ccc(F)cc2)CC1` (stereo not given), for which, in the assay with Canis familiaris [1], the MAP is reported as 4. In the assay with Canis familiaris [2], this compound gave a Cardiac force of 80. This compound also registered a Heart rate with Canis familiaris [3] of 12. Moreover, the dP/dt max in the assay listed under Canis familiaris [4] is 58. For the same compound, the EC50 (usually the midpoint of the concentration-response curve) in [5] was “Not Active”. In addition, the ED50 (as a rule, the dose at which the effect has come halfway, by size or by number of responders) in the assay on Canis familiaris [6] worked out at 0.72 mg/kg. The Max result in the assay filed under Mustela putorius furo is “inactive”.

`CC(=O)Oc1ccccc1C(=O)OC(CSc1[nH]cnc2ncnc1-2)CN1CCN(C(c2ccc(F)cc2)c2ccc(F)cc2)CC1` (stereo not given): in assay [7], the EC50 was 2.5 µM. Besides, the Heart rate in the assay on Canis familiaris [8] is given as 1. Further, in the assay with Canis familiaris [9], the Cardiac force was 56. The compound also displayed an ED50 with Canis familiaris [10] of 1.6 mg/kg. Besides, the Max in assay [11] is listed as 34%. The compound further returned a dP/dt max in the assay filed under Canis familiaris [4] of 34. Further, the MPA with Canis familiaris [12] stood at 0.

In turn, `OC(COc1[nH]cnc2ncnc1-2)CN1CCN(C(c2ccccc2)c2ccccc2)CC1` (stereo not given) returned an MAP in the assay on Canis familiaris [1] of 4. This compound also gave a Cardiac force in the assay with Canis familiaris [2] of 69. This compound also came in with a Heart rate with Canis familiaris [3] of 2. Besides, in the assay filed under Canis familiaris [4], the dP/dt max amounted to 37. Also, the EC50 entry in assay [5] was “Not Active”. The same compound gave an ED50 in the assay on Canis familiaris [6] of 0.9 mg/kg. Further, in the assay filed under Mustela putorius furo, the Max result was “inactive”.

With `CN(CC(O)CN1CCN(C(c2ccc(F)cc2)c2ccc(F)cc2)CC1)c1[nH]cnc2ncnc1-2` (stereo not given), the MAP with Canis familiaris [1] is given as 4. Also, the Cardiac force with Canis familiaris [2] was found to be 82. In addition, the Heart rate in the assay with Canis familiaris [3] stood at 7. Also, in the assay listed under Canis familiaris [4], the dP/dt max amounted to 66. Besides, in [5], the EC50 result was “Not Active”. Moreover, in the assay on Canis familiaris [6], the 50% effect level (ED50) was put at a dose of 0.74 mg/kg. For the same compound, in the assay filed under Mustela putorius furo, the Max result was “inactive”.

For `Fc1ccc(C(c2ccc(F)cc2)N2CCN(CCCSc3[nH]cnc4ncnc3-4)CC2)cc1`, the MAP in the assay with Canis familiaris [1] is given as -6. In the assay with Canis familiaris [2], this compound had a Cardiac force of 38. In addition, the Heart rate in the assay with Canis familiaris [3] turned out to be 2. This compound showed a dP/dt max in the assay filed under Canis familiaris [4] of 17. Moreover, in assay [5], the EC50 result is reported as “Not Active”. Further, in the assay with Canis familiaris [6], the 50% effect level (ED50) was put at a dose of 1.3 mg/kg. The Max result in the assay filed under Mustela putorius furo was “inactive”.

(Values after ChEMBL document CHEMBL1126098, “Synthesis and SAR of 6-substituted purine derivatives as novel selective positive inotropes” (J Med Chem, 1992).)
